Source: ChEMBL document CHEMBL1121898, “Potential antiestrogens. Synthesis and evaluation of mammary tumor inhibiting activity of 1,2-dialkyl-1,2-bis(3'-hydroxyphenyl)ethanes” (1981)
Values belong to the molecule of their own block, whether it stands above or below them. Calls of active or inactive are those of the source.

Assays:
[1] = organism: Rattus norvegicus; experiment: Percent change in DMBA-induced hormone-dependent mammary carcinoma tumor area at 9 mg after 28 days; type: functional
Procedure, shortened: (§1)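 DMBA-induced, hormone-dependent mammary adenocarcinoma in SD rats. Rats bearing at least one tumor >140 mm² were placed in groups of ten. Compound was given sc as a single dose (mg/kg) daily Monday–Thursday and a double dose on Friday. Tumors were counted at the start and as new tumors; responses were scored as complete remission (not palpable), partial remission (≥50% reduction), no change or progression. Tumor area and body weight were recorded as % change.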

[2] = organism: Rattus norvegicus; experiment: Final number of DMBA-induced hormone-dependent mammary carcinoma tumors in rats at 4.5 mg; type: functional
Procedure, shortened: (§2)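 Sprague-Dawley rats carrying DMBA-induced, hormone-dependent mammary adenocarcinoma, at least one tumor >140 mm², were placed in groups of ten. Compounds were given sc, with doses in mg/kg: a single daily dose Monday to Thursday and a double dose on Friday. Ovariectomy served as a comparator group. New tumors arising during the test were counted.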

[3] = organism: Rattus norvegicus; experiment: Final number of DMBA-induced hormone-dependent mammary carcinoma tumors in rats at 9 mg; type: functional; procedure, shortened: as §2
[4] = organism: Rattus norvegicus; experiment: Complete remission of DMBA-induced hormone-dependent mammary carcinoma tumors in ovariectomised rats; type: functional
Procedure, shortened: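 Female SD rats bearing DMBA-induced, hormone-dependent mammary adenocarcinoma, with at least one tumor >140 mm², were grouped in tens. Dosing was sc per kg body weight: a single dose daily Monday–Thursday and a double dose Friday. Ovariectomy served as the comparison arm. Complete remission was defined as a tumor no longer palpable. Body weight and tumor area changes were also recorded.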

[5] = organism: Rattus norvegicus; experiment: Percent change in body weight DMBA-induced hormone-dependent mammary carcinoma tumors in rats at 4.5 mg for 7 days; type: functional
[6] = organism: Rattus norvegicus; experiment: Partial remission of DMBA-induced hormone-dependent mammary carcinoma tumors in rats at 2.25 mg; type: functional; procedure, shortened: as §1
[7] = organism: Rattus norvegicus; experiment: Progression of DMBA-induced hormone-dependent mammary carcinoma tumors in rats at 2.25 mg; type: functional
[8] = organism: Rattus norvegicus; experiment: Initial tumor number of DMBA-induced hormone-dependent mammary carcinoma in rats at 2.25 mg; type: functional; procedure, shortened: as §1
[9] = target: T1, Estrogen receptor (Mus musculus) (UniProt O08537+P19785); experiment: Antiestrogenic activity in uterotrophic test in mice at 5 ug; type: functional
Procedure, shortened: (§3)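 Immature female NMRI mice, 20 days old (14.5 ± 1.2 g), randomly grouped 10 per group. Each received a daily sc injection for 3 days of 0.1 mL olive oil solution containing test compound, together with estrone to stimulate uterine growth. Uteri were removed 24 h after the last injection and weighed. Results are reported as % inhibition of the estrone-stimulated uterine weight gain, mean ± SD.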

[10] = target: T1, Estrogen receptor (Mus musculus); experiment: Estrogenic activity in uterotrophic test in mice at 1500 ug; type: functional
Procedure, shortened: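 Uterine growth stimulation in immature female NMRI mice, 20 days old (14.5 ± 1.2 g), 10 per group. Test compound in 0.1 mL olive oil was given sc daily for 3 days. Uteri were excised 24 h after the final injection and weighed. Effect is reported as mean ± SD.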

[11] = organism: Rattus norvegicus; experiment: Percent change in body weight DMBA-induced hormone-dependent mammary carcinoma tumors in rats at 2.25 mg for 7 days; type: functional
[12] = target: T1, Estrogen receptor (Mus musculus); experiment: Inhibitory activity in mouse uterine weight test at 500 ug; type: functional
Procedure, shortened: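 Immature female NMRI mice, 20 days old (14.5 ± 1.2 g), in random groups of 10. They received sc injections daily for 3 days of 0.1 mL olive oil containing test compound, with estrone 0.1 μg given to stimulate uterine growth. Uteri were removed 24 h after the last injection and weighed (mean ± SD). Result is percent inhibition of the estrone-stimulated uterine weight gain.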

[13] = organism: Rattus norvegicus; experiment: Final number of DMBA-induced hormone-dependent mammary carcinoma tumors in rats at 4 mg; type: functional; procedure, shortened: as §2
[14] = organism: Rattus norvegicus; experiment: Partial remission of DMBA-induced hormone-dependent mammary carcinoma tumors in rats at 2 mg; type: functional; procedure, shortened: as §1
[15] = organism: Rattus norvegicus; experiment: Partial remission of DMBA-induced hormone-dependent mammary carcinoma tumors in rats at 4 mg; type: functional; procedure, shortened: as §1
[16] = organism: Rattus norvegicus; experiment: Percent change in body weight DMBA-induced hormone-dependent mammary carcinoma tumors in rats at 18 mg for 7 days; type: functional; settings: in the assay text read “at 1 mg” for “at 18 mg”; procedure, shortened: as §1
[17] = organism: Rattus norvegicus; experiment: Percent change in DMBA-induced hormone-dependent mammary carcinoma tumor area at 2 mg after 28 days; type: functional; procedure, shortened: as §1
[18] = organism: Rattus norvegicus; experiment: Percent change in DMBA-induced hormone-dependent mammary carcinoma tumor area at 4 mg after 28 days; type: functional; procedure, shortened: as §1
[19] = organism: Rattus norvegicus; experiment: Percent unchanged tumor size of DMBA-induced hormone-dependent mammary carcinoma tumors in rats at 1 mg; type: functional
[20] = organism: Rattus norvegicus; experiment: Percent unchanged tumor size of DMBA-induced hormone-dependent mammary carcinoma tumors in rats at 2 mg; type: functional
[21] = organism: Rattus norvegicus; experiment: Percent unchanged tumor size of DMBA-induced hormone-dependent mammary carcinoma tumors in rats at 4 mg; type: functional
[22] = organism: Rattus norvegicus; experiment: Progression of DMBA-induced hormone-dependent mammary carcinoma tumors in rats at 2 mg; type: functional
[23] = organism: Rattus norvegicus; experiment: Progression of DMBA-induced hormone-dependent mammary carcinoma tumors in rats at 4 mg; type: functional
[24] = organism: Rattus norvegicus; experiment: Initial tumor number of DMBA-induced hormone-dependent mammary carcinoma in rats at 2 mg; type: functional; procedure, shortened: as §1
[25] = system: MCF7; experiment: Inhibition of estrogen receptor positive MCF-7 cell proliferation as cell number after 10 days at 10e-7 M with 10e-7 M 17-beta-estradiol; type: functional, Homo sapiens
Procedure, shortened: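 MCF-7 cells were grown in McCoy's 5a medium with fetal bovine serum stripped by DCC (0.5 h, 45 °C). Compounds were dissolved in ethanol (final ≤0.5%) and diluted in complete medium. Cells were seeded at 5×10^4 cells/plate. On day 10, three replicate plates per group were counted by Coulter counter, three counts per plate. Percent T/C = test/control. In a retest, compounds were given at 10^-7 M with 17β-estradiol at 10^-7 or 10^-8 M.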

[26] = organism: Mus musculus; experiment: Vaginal cornification test in mice at 2.5 ug; predominant cellular component leucocytes (diestrus); type: functional, organism-based
[27] = organism: Mus musculus; experiment: Predominant components of vaginal smear at a compound concentration of 500 ug was determined using vaginal cornification test; leucocytes (</= 50%), nucleated and cornified, nucleated cellscharacteristic of antiestrogens; type: functional, organism-based
[28] = organism: Mus musculus; experiment: Predominant components of vaginal smear at a compound concentration of 50 ug was determined using vaginal cornification test; leucocytes (</= 50%), nucleated and cornified, nucleated cellscharacteristic of antiestrogens; type: functional, organism-based
[29] = target: T1, Estrogen receptor (Mus musculus); experiment: Antiestrogenic activity in uterotrophic test in mice at 0 ug (experiment 1); type: functional; procedure, shortened: as §3
[30] = target: T1, Estrogen receptor (Mus musculus); experiment: Estrogenic activity in uterotrophic test in mice at 8 ug (experiment 1); type: functional
Procedure, shortened: (§4)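 Immature (20-day-old) female NMRI mice, 14.5 ± 1.2 g, randomized into groups of 10. Given the test compound sc daily for 3 days in 0.1 mL olive oil. Uteri removed 24 h after the last injection; uterine weight taken as the read-out, means ± SD. Dose in μg.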

[31] = target: T1, Estrogen receptor (Mus musculus); experiment: Estrogenic activity in uterotrophic test in mice at 80 ug (experiment 2); type: functional; procedure, shortened: as §4
[32] = target: T1, Estrogen receptor (Mus musculus); experiment: Inhibitory activity in mouse uterine weight test at 50 ug (experiment 2); type: functional
Procedure, shortened: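 Antiuterotrophic (Dorfman) assay in immature 20-day-old female NMRI mice, groups of 10. Uterine growth was stimulated with estrone (0.1 μg) and the test compound was given alongside it, sc daily for 3 days in 0.1 mL olive oil. Uteri were taken 24 h after the last dose. Uterine weight is reported as means ± SD and inhibition as % of the estrone-stimulated response.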

[33] = organism: Rattus norvegicus; experiment: Final number of DMBA-induced hormone-dependent mammary carcinoma tumors in rats at 1 mg; type: functional; procedure, shortened: as §2

T1 sequence (O08537 whole entry, looked up): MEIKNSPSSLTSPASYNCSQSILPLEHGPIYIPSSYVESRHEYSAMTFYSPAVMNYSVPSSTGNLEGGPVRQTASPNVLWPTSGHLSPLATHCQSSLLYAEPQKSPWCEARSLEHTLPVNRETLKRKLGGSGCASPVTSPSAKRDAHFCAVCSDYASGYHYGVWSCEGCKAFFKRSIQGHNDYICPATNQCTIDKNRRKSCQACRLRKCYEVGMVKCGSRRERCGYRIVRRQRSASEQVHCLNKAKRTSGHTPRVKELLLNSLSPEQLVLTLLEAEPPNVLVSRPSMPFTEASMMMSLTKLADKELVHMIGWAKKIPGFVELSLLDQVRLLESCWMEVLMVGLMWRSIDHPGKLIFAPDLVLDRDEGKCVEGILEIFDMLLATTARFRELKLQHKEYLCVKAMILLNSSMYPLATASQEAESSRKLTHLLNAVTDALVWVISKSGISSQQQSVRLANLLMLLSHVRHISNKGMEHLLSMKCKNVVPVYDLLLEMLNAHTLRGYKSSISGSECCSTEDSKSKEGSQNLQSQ
T1 sequence (P19785 whole entry, looked up): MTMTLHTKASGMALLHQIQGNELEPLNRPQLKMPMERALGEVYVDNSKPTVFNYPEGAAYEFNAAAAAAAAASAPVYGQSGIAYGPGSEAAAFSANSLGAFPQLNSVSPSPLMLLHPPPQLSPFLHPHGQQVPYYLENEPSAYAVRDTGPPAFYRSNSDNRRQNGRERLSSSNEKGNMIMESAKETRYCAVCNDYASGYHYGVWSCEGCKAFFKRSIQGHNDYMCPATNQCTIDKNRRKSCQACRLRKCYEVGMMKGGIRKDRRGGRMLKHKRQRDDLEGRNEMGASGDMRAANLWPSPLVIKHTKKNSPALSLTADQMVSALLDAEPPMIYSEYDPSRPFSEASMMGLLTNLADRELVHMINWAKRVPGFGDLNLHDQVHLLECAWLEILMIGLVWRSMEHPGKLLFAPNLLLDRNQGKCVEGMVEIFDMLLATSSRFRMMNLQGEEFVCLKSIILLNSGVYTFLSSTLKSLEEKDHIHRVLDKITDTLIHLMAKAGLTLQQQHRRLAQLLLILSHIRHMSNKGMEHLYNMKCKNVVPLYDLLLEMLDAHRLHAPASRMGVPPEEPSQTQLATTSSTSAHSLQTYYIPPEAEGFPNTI

Effect [9]: 30.4
Effect [10]: 28
inhibition [12]: 50%
SMILES: CCCC(c1cccc(O)c1)C(CCC)c1cccc(O)c1 (stereo not drawn)
Change [1]: -24%
No. of tumors [2]: 6
No. of tumors [3]: 1
Tumors [4]: 90%
Change [5]: -1.1%
Tumors [6]: 8%
Tumors [7]: 54%
No. of tumors [8]: 22
Change [11]: 0.4%

Effect [29]: 12.5
Effect [30]: 14.4
Effect [31]: 30.5
inhibition [32]: 47%
SMILES: CCC(c1cccc(O)c1)C(CC)c1cccc(O)c1 (stereo in doubt; 20)
No. of tumors [13]: 11
Tumors [14]: 30%
Tumors [15]: 25%
Change [16]: -1.6%
Change [17]: 11%
Change [18]: -75%
Tumors [19]: 35%
Tumors [20]: 30%
Tumors [21]: 19%
Tumors [22]: 21%
Tumors [23]: 10%
No. of tumors [24]: 30
Cell number [25]: 5600
Activity [26]: inactive
Activity [27]: Weak activity
Activity [28]: Weak activity
No. of tumors [33]: 37
